Variants at the floor of the assay were thinned out.
B1: tRNA (parent)
chain: GUUCCGUUGGCGUAAUGGUAACGCGUCUCCCUCCUAAGGAGAAGACUGCGGGUUCGAGUCCCGUACGGAACG

Variants of: B1
Experiment: yeast fitness relative to wild type (ratio to wild type); higher = fitter; tRNA-Arg(CCU), competitive growth, 37 C, YPD
In short: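 Variants of the tRNA-Arg(CCU) gene, chemically synthesised with a 3% per-site mutation rate at 69 sites, were placed at the native genomic locus in Saccharomyces cerevisiae. The pooled strains were competed in YPD at 37°C for 24 hours in six parallel replicates. Gene amplicons from the start population and from each end population were read by 100-nucleotide paired-end sequencing. Darwinian fitness relative to wild type came from changes in genotype frequencies; genotypes needed ≥ 100 starting reads, and estimates < 0.5 were set to 0.5.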

Point of comparison: GUUCCGUUGGCGUAAUGGUAACGCGUCUCUCUCCUAAGGAGAUGACUGCGGGUUCGAGUCCUGUACGGAACG [C30U A43U C62U], yeast fitness 0.845. Against it:
- GUUCCGUUGGCGUAAUGGUAACGCGUCUCUCUCCUACGGAGAAGAUUGCGGGUUCGAGUCCCGUACGGAACG [C30U A37C C46U] — lower, 0.666
- GUUCCGUUGGCGUAAUGGUAACGCGUCUCUCUCCUAAGGCGCAGACUGCGGGUUCGAGUCCCGUACGUAACG [C30U A40C A42C G68U] — lower, ≤ 0.5
- GUUCCGUUGGCGUAAUGGUAACGCGUCUCUCUCCUAGGAAGAAGACUGCGGGUUCGAGUCCCGUACGGAACG [C30U A37G G39A] — lower, 0.552
- GUUCCGUUGGCGUAAUGGUAACGCGUCUCUCUCCUAAGGAGACGACUGCGGGUUCGAAUCCCGUACGGAACG [C30U A43C G58A] — higher, 0.99
- GUUCCGUUGGCGUAAUGGUAACGCGUCUCUCUCCUACGGAGAAGACUGCGGGUUCGAGUCCCGUACGGAACG [C30U A37C] — lower, 0.729
- GUUCCGUUGGCGUAAUGGUAACGCGUCUCUCUCCUAGGGAGAAGACUGCGGGUUCGAGUCCCGUACGGAACG [C30U A37G] — lower, 0.656
- GUUCCGUUGGCGUAAUGGUAACGCGUCUCUCUCCUAAGGAGCAGACUCCGGGUUCGAGUCCCGUACGGAACG [C30U A42C G48C] — lower, ≤ 0.5
- GUUCCGUUGGCGUAAUGGUAACGCGUCUCUCUCCUAAGGAGGAGACUGCGGGUUCGAGUCCAGUACGGAACG [C30U A42G C62A] — lower, ≤ 0.5
- GUUCCGUUGGCGUAAUGGUAACGCGUCUCUCUCCUAAGGAGGAGACUGCGGGUUCGAGUGCGGUGCGGAACG [C30U A42G C60G C62G A65G] — lower, ≤ 0.5
- GUUCCGUUGGCGUAAUGGUAACGCGUCUCUCUCCUAAGGAGGAGACUGCGGCUUCGAGUCCCGUACGGAACG [C30U A42G G52C] — lower, ≤ 0.5
- GUUCCGUUGGCGUAAUGGUAACGCGUCUCUCUCCUGAGGAGAAAACUGCGGGUUCGAGUCGCGUACGGAACG [C30U A36G G44A C61G] — lower, ≤ 0.5
- GUUCCGUUGGCGUAAUGGUAACGCGUCUCUCUCCUAAGGCGAAGACUGCGGGUUCGCGUCCCGUACGGAACG [C30U A40C A57C] — lower, ≤ 0.5
- GUUCCGUUGGCGUAAUGGUAACGCGUCUCUCUCCUUAGGAGAAGACUGCGGGUUCGAGUCCCGUACGGAACG [C30U A36U] — lower, 0.57
- GUUCCGUUGGCGUAAUGGUAACGCGUCUCUCUCCUAAGGCGAAGACUGCGGGUUCGAGUCCCCCACGGAACG [C30U A40C G63C U64C] — lower, ≤ 0.5
- GUUCCGUUGGCGUAAUGGUAACGCGUCUCUCUCCUACGGAGAAGACUGCGGGUUCGAGUCCCGUAUGGAACG [C30U A37C C66U] — lower, ≤ 0.5
- GUUCCGUUGGCGUAAUGGUAACGCGUCUCUCUCCUAAGGAGACGACUGCGGAUUCGAGUCCCGUAUGGAACG [C30U A43C G52A C66U] — lower, ≤ 0.5
- GUUCCGUUGGCGUAAUGGUAACGCGUCUCUCUCCUAAGGAGACGACUGCGGGUACGAGUCCCGUACGGAACG [C30U A43C U54A] — lower, 0.611
- GUUCCGUUGGCGUAAUGGUAACGCGUCUCUCUCCUAAGGUGAAGACUGAGGGUUCAUGUCCCGUACGGAACG [C30U A40U C49A G56A A57U] — lower, ≤ 0.5
- GUUCCGUUGGCGUAAUGGUAACGCGUCUCUCUCCUAAGGAGAGGACUGCGGGUUCGAGUCCCGUACGGAACG [C30U A43G] — lower, 0.647
- GUUCCGUUGGCGUAAUGGUAACGCGUCUCUCUCCUAGGGAGAAGACUGCGGGUUCGAGUCCCGUACGGACCG [C30U A37G A70C] — lower, 0.59
- GUUCCGUUGGCGUAAUGGUAACGCGUCUCUCUCCUAAGGUGAAGACUGCGGGUUCGAGUCCCGUACGGAACG [C30U A40U] — higher, 0.965
- GUUCCGUUGGCGUAAUGGUAACGCGUCUCUCUCCUAAGGCGAAGACUGCGGGUUCGAGUCCCGUACGGAACG [C30U A40C] — lower, 0.792
- GUUCCGUUGGCGUAAUGGUAACGCGUCUCUCUCCUAAGGGGAAGACUGCGGGUUCGAGUCCCGUACGGAACG [C30U A40G] — higher, 0.914
- GUUCCGUUGGCGUAAUGGUAACGCGUCUCUCUCCUAAGGAGCAGACUGCGGGUUCGAGUCCCGUACCGUACG [C30U A42C G67C A69U] — lower, ≤ 0.5
- GUUCCGUUGGCGUAAUGGUAACGCGUCUCUCUCCUAAGGAGUAGACUGCGGGUUCGAGUCCCGUACGGAACG [C30U A42U] — higher, 0.879
- GUUCCGUUGGCGUAAUGGUAACGCGUCUCUCUCCUAAGGAGGAGACUGCGGGUUCGAGUCCCGUACGGAACG [C30U A42G] — lower, 0.8
- GUUCCGUUGGCGUAAUGGUAACGCGUCUCUCUCCUAAGGAGCAGACUGCGGGUUCGAGUCCCGUACGGAACG [C30U A42C] — lower, 0.755
- GUUCCGUUGGCGUAAUGGUAACGCGUCUCUCUCCUGGGGAGAAGACUGCGGGUUCGAGUCCCGUACGGAACG [C30U A36G A37G] — lower, 0.548
- GUUCCGUUGGCGUAAUGGUAACGCGUCUCUCUCCUUGGGAGAAGACUACGGGUUCGAGUCCCGUACGGAGCG [C30U A36U A37G G48A A70G] — lower, ≤ 0.5
- GUUCCGUUGGCGUAAUGGUAACGCGUCUCUCUCCUAUGGAGAAGACUGCGGAUUCGAGUCGCGUACGGAACG [C30U A37U G52A C61G] — lower, ≤ 0.5
- GUUCCGUUGGCGUAAUGGUAACGCGUCUCUCUCCUAAGGAGGAGACUGCGGGUUUGAGUCCCGUACGGAACG [C30U A42G C55U] — lower, 0.545
- GUUCCGUUGGCGUAAUGGUAACGCGUCUCUCUCCUUAGGAGAAGACUGCGGGUUCGGGUCCCGUACGGAACG [C30U A36U A57G] — lower, ≤ 0.5
- GUUCCGUUGGCGUAAUGGUAACGCGUCUCUCUCCUAAGGAGAUGACUGCGGGUUCGAGUCGCGUACGGCACG [C30U A43U C61G A69C] — lower, ≤ 0.5
- GUUCCGUUGGCGUAAUGGUAACGCGUCUCUCUCCUAAGGAGAUGACUGCGGGUUAGAGUCCCGUACGGAACG [C30U A43U C55A] — lower, ≤ 0.5
- GUUCCGUUGGCGUAAUGGUAACGCGUCUCUCUCCUACAGAGAAGACUGCGGGUUCGAGUCCCGUACGGAACG [C30U A37C G38A] — lower, ≤ 0.5
- GUUCCGUUGGCGUAAUGGUAACGCGUCUCUCUCCUAAGGGGAAGACUGCGGGUUUGAGUCCCGCACGGAACG [C30U A40G C55U U64C] — lower, 0.646
- GUUCCGUUGGCGUAAUGGUAACGCGUCUCUCUCCUAAGGAGCAGACUGCGGGUUCGAGUCCGGUAGGGAACG [C30U A42C C62G C66G] — lower, ≤ 0.5
